The structures appear in SMILES notation. Activity calls are given as the source filed them. The calls are words filed in the database; no cut-off is given here.

For experiment [1], the system named is Human immunodeficiency virus. Put plainly: Antiviral activity against HIV. Type of experiment: functional, organism-based.
The nature of experiment [2]: Ratio of antiviral activity against human CMV to rhesus CMV. Type of experiment: functional, Cercopithecine herpesvirus 8.
A further experiment deals with Human alphaherpesvirus 1. The experiment can be described thus: Antiviral activity against HSV. The experiment is classed as functional, organism-based.
The next experiment relates to Human betaherpesvirus 6. The experiment can be described thus: Antiviral activity against HHV6. The experiment is classed as functional, organism-based.
For the next experiment, the system named is Murid betaherpesvirus 2. The experiment can be described thus: Antiviral activity against rat CMV. The experiment is classed as functional, organism-based.
The subject of experiment [3] is HFF. The experiment can be described thus: Antiviral activity against human CMV by luciferase reporter gene assay in HFF cells. The experiment is classed as functional, cell-based. Put shortly:
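HFF cells (10^4/well) were rested 2 h, then infected with rhCMVLuc at MOI 1 pfu/cell. Inoculum was removed after 1 h and drug added (0.005–5 µM or 0.05–50 µM) for 48 h at 37 °C. Luciferase was read with Mg(OAc)2, 30 mM Tricine pH 7.8 and 200 µM EDTA. IC50 is 50% inhibition of hCMV DNA replication.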
A general note: In a reporter assay the amount or activity of a reporter protein is the signal.

Another experiment concerns Caviid betaherpesvirus 2. The experiment can be described thus: Antiviral activity against guinea pig CMV. Type of experiment: functional, organism-based.
A further experiment has as its system Murid betaherpesvirus 1. The experiment can be described thus: Antiviral activity against mouse CMV. The experiment is classed as functional, organism-based.
The test system of another experiment is Human gammaherpesvirus 4. Put plainly: Antiviral activity against EBV. The experiment is classed as functional, organism-based.
Experiment [4] relates to HFF. Put plainly: Antiviral activity against human CMV by dot blot assay in HFF cells. Type of experiment: functional, cell-based. Put shortly:
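Dot blot DNA replication readout. HFF cells were seeded at 2 × 10^4 cells/well and infected with rhCMVLuc, clinical isolates or wild-type virus, then incubated 72 h with drug. Cells were lysed in 0.4 N NaOH, 0.5 M EDTA, applied to membrane by microfiltration and UV-crosslinked. DNA was hybridized to a hCMV-specific 32P probe and detected by phosphorimaging.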

The subject of experiment [5] is Human betaherpesvirus 5. The experiment can be described thus: Inhibition of human CMV growth by plaque reduction assay. The experiment is classed as functional. The method in brief:
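Plaques counted after 10-day incubation of 10^5 cells infected with 1000 pfu of wild-type, clinical-isolate or resistant virus; IC99.9 is the drug amount inhibiting plaque formation by 99.9%.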
A general note: In a plaque reduction assay, fewer plaques than in the control indicate reduced infectivity or spread.

The subject of experiment [6] is HFF. Put plainly: Cytotoxicity against HFF cells. The experiment is classed as functional, cell-based. To be noted: Homo sapiens. The method in brief: (§1)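 HFF or Jurkat cells were seeded and compound added 3 h later. Alamar blue staining at 0, 24, 48 and 72 h, then a further 3 h incubation, with fluorescence read-out. IC50 is the concentration inhibiting cell growth by 50%.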

Another experiment concerns Jurkat. Put plainly: Cytotoxicity against human Jurkat cells. The experiment is classed as functional, cell-based. Put shortly: as §1
In experiment [7] the test system is Human betaherpesvirus 5. The experiment can be described thus: Inhibition of human CMV growth by viral yield assay. The experiment is classed as functional. The method in brief:
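Viral yield: once CPE appeared, well supernatants were serially diluted 1:2 sixteen times and used to infect fresh HFF cells (10^4/well). Inoculum was removed after 1 h; cells were incubated 5–7 days until CPE. Yield was quantified and IC99.9 taken as the drug concentration giving 99.9% inhibition of replication.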

In general, IC50 refers to the concentration needed to halve the response being measured. Take `Cc1nccn1-c1nc(N(C)Cc2ccccc2)nc2c1S(=O)(=O)CC2`: the result (in [1]; in the experiment with Human alphaherpesvirus 1; in the experiment on Human betaherpesvirus 6; in the experiment with Murid betaherpesvirus 2; in the experiment with Caviid betaherpesvirus 2; in the experiment on Murid betaherpesvirus 1) was inactive. The result with Human gammaherpesvirus 4 was inactive. Moreover, the Selectivity ratio entry in experiment [2] is reported as “>=10”. Also, the IC50 in the experiment on HFF [3] is greater than 30 µM.

With `CCCCN(C)c1nc(C)c([N+](=O)[O-])c(-n2ccnc2C)n1`, the result (in experiment [1]; in the experiment on Human alphaherpesvirus 1; in the experiment on Human betaherpesvirus 6; with Murid betaherpesvirus 2; with Caviid betaherpesvirus 2; in the experiment on Murid betaherpesvirus 1) was inactive. In the experiment with Human gammaherpesvirus 4, the outcome was inactive. The Selectivity ratio entry in experiment [2] was “>=10”. Moreover, in the experiment with HFF [4], half-maximal inhibition (IC50) required 0.3 µM.

Take `Cc1nccn1-c1nc(N(C)Cc2ccccc2)nc(C(C)C)c1[N+](=O)[O-]`: the outcome (in [1]; in the experiment on Human alphaherpesvirus 1; with Human betaherpesvirus 6; with Murid betaherpesvirus 2; in the experiment with Caviid betaherpesvirus 2; in the experiment with Murid betaherpesvirus 1) was inactive. Moreover, in the experiment on Human gammaherpesvirus 4, the result was inactive. Moreover, the Selectivity ratio entry in experiment [2] is “>=10”. Also, the IC50 in the experiment on HFF [3] was 3 µM.

As to `Cc1nc(N(C)Cc2ccccc2)nc(-n2ccnc2C(C)C)c1[N+](=O)[O-]`, the outcome (in [1]; in the experiment with Human alphaherpesvirus 1; in the experiment on Human betaherpesvirus 6; in the experiment with Murid betaherpesvirus 2; with Caviid betaherpesvirus 2; with Murid betaherpesvirus 1) was inactive. In addition, the result in the experiment on Human gammaherpesvirus 4 was inactive. In experiment [2], the Selectivity ratio result was “>=10”. The molecule further had an IC50 in the experiment with HFF [3] of 0.77 µM.

Regarding `Cc1cc(-n2ccnc2C)nc(N(C)Cc2ccccc2)n1`, the outcome (in experiment [1]; in the experiment on Human alphaherpesvirus 1; in the experiment with Human betaherpesvirus 6; in the experiment with Murid betaherpesvirus 2; in the experiment on Caviid betaherpesvirus 2; with Murid betaherpesvirus 1) was inactive. For the same molecule, in the experiment with Human gammaherpesvirus 4, the result was inactive. For the same molecule, in experiment [2], the Selectivity ratio entry is recorded as “>=10”. In the experiment on HFF [3], this molecule gave an IC50 greater than 30 µM.

As to `CCOc1nc(C)c([N+](=O)[O-])c(-n2ccnc2C)n1`, the outcome (in experiment [1]; in the experiment on Human alphaherpesvirus 1; in the experiment on Human betaherpesvirus 6; with Murid betaherpesvirus 2; with Caviid betaherpesvirus 2; in the experiment with Murid betaherpesvirus 1) was inactive. For the same molecule, in the experiment with Human gammaherpesvirus 4, the result was inactive. The Selectivity ratio entry in [2] is recorded as “>=10”. Moreover, the IC50 in the experiment with HFF [4] is 0.67 µM.

Regarding `Cc1nc(N2CCC(C)CC2)nc(-n2ccnc2C)c1[N+](=O)[O-]`, the outcome (in [1]; with Human alphaherpesvirus 1; in the experiment on Human betaherpesvirus 6; with Murid betaherpesvirus 2; in the experiment with Caviid betaherpesvirus 2; with Murid betaherpesvirus 1) was inactive. In the experiment with Human gammaherpesvirus 4, the result was inactive. For the same molecule, the Selectivity ratio entry in experiment [2] is on record as “>=10”. Moreover, the IC50 with HFF [4] was determined as 0.3 µM.

For `Cc1nc(N(C)Cc2ccccc2)nc(-n2ccnc2)c1[N+](=O)[O-]`, the outcome (in [1]; in the experiment with Human alphaherpesvirus 1; in the experiment with Human betaherpesvirus 6; with Murid betaherpesvirus 2; in the experiment on Caviid betaherpesvirus 2; in the experiment on Murid betaherpesvirus 1) was inactive. Besides, in the experiment with Human gammaherpesvirus 4, the outcome was inactive. Also, the Selectivity ratio entry in experiment [2] is “>=10”. Further, in the experiment with HFF [3], the IC50 turned out to be 0.02 µM.

As to `Nc1nc2c(ncn2COC(CO)CO)c(=O)[nH]1` [GANCICLOVIR], the results for the IC100 in the experiment with Human betaherpesvirus 5 [5] and in the experiment on Human betaherpesvirus 5 [7] were 10 µM and 5 µM, respectively. The IC50 with HFF [6] and in the experiment with Jurkat was greater than 100 µM in each case.

Take `Cc1nccn1-c1nc(N(C)Cc2ccccc2)nc(CCN(C)C)c1[N+](=O)[O-]`: the result (in experiment [1]; in the experiment with Human alphaherpesvirus 1; with Human betaherpesvirus 6; with Murid betaherpesvirus 2; in the experiment on Caviid betaherpesvirus 2; with Murid betaherpesvirus 1) was inactive. Besides, the result with Human gammaherpesvirus 4 was inactive. Also, the Selectivity ratio result in experiment [2] is on record as “>=10”. The same molecule had an IC50 in the experiment on HFF [3] of 6 µM.

Turning to `Cc1nccn1-c1nc(N(C)Cc2ccccc2)ncc1[N+](=O)[O-]`, the result (in [1]; with Human alphaherpesvirus 1; in the experiment on Human betaherpesvirus 6; in the experiment on Murid betaherpesvirus 2; in the experiment on Caviid betaherpesvirus 2; in the experiment on Murid betaherpesvirus 1) was inactive. Besides, in the experiment with Human gammaherpesvirus 4, the outcome was inactive. Besides, the Selectivity ratio result in [2] is “>=10”. Also, in the experiment on HFF [3], the IC50 stood at 3 µM.

On to `Cc1nccn1-c1nc(N(C)Cc2ccccc2)nc(Cl)c1[N+](=O)[O-]`, for which the outcome (in experiment [1]; in the experiment with Human alphaherpesvirus 1; in the experiment on Human betaherpesvirus 6; in the experiment with Murid betaherpesvirus 2; with Caviid betaherpesvirus 2; in the experiment on Murid betaherpesvirus 1) was inactive. The outcome in the experiment with Human gammaherpesvirus 4 was inactive. For the same molecule, the Selectivity ratio entry in experiment [2] is given as “>=10”. Also, in the experiment on HFF [3], the IC50 was greater than 30 µM.

For `Cc1nc(N(C)Cc2ccccc2)nc(-n2ccnc2-c2ccccc2)c1[N+](=O)[O-]`, the outcome (in experiment [1]; with Human alphaherpesvirus 1; in the experiment with Human betaherpesvirus 6; with Murid betaherpesvirus 2; in the experiment on Caviid betaherpesvirus 2; in the experiment with Murid betaherpesvirus 1) was inactive. In addition, the result with Human gammaherpesvirus 4 was inactive. Further, the Selectivity ratio result in experiment [2] was “>=10”. The same molecule showed an IC50 with HFF [3] of 5 µM.

For the molecule `CCc1nccn1-c1nc(N(C)Cc2ccccc2)nc(C)c1[N+](=O)[O-]`, the result (in [1]; in the experiment on Human alphaherpesvirus 1; with Human betaherpesvirus 6; in the experiment with Murid betaherpesvirus 2; in the experiment with Caviid betaherpesvirus 2; in the experiment with Murid betaherpesvirus 1) was inactive. In addition, the outcome in the experiment on Human gammaherpesvirus 4 was inactive. In addition, in [2], the Selectivity ratio entry is on record as “>=10”. In the experiment on HFF [3], this molecule had an IC50 of 0.19 µM.

On to `[3H]CC([3H])c1nc(N(C)Cc2ccccc2)nc(-n2ccnc2C)c1[N+](=O)[O-]` (configuration not stated), for which the Selectivity ratio result in [2] is “>=10”.

Regarding `Cc1nc(N(C)Cc2ccccc2)nc(-n2c(C)nc3ccccc32)c1[N+](=O)[O-]`, the result (in experiment [1]; in the experiment on Human alphaherpesvirus 1; in the experiment on Human betaherpesvirus 6; in the experiment on Murid betaherpesvirus 2; in the experiment on Caviid betaherpesvirus 2; with Murid betaherpesvirus 1) was inactive. For the same molecule, the outcome in the experiment on Human gammaherpesvirus 4 was inactive. The Selectivity ratio result in experiment [2] is reported as “>=10”. Further, the IC50 with HFF [3] was greater than 30 µM.

Take `Cc1nc(N(C)Cc2ccccc2)nc(-n2ccnc2C)n1`: the result (in experiment [1]; with Human alphaherpesvirus 1; with Human betaherpesvirus 6; in the experiment on Murid betaherpesvirus 2; in the experiment with Caviid betaherpesvirus 2; with Murid betaherpesvirus 1) was inactive. Moreover, the result in the experiment with Human gammaherpesvirus 4 was inactive. Also, the Selectivity ratio result in experiment [2] is “>=10”. This molecule also had a concentration for half-maximal inhibition (IC50) with HFF [3] greater than 30 µM.

As for `Cc1cn(-c2nc(N(C)Cc3ccccc3)nc(C)c2[N+](=O)[O-])cn1`, the result (in experiment [1]; in the experiment on Human alphaherpesvirus 1; in the experiment with Human betaherpesvirus 6; in the experiment on Murid betaherpesvirus 2; in the experiment on Caviid betaherpesvirus 2; with Murid betaherpesvirus 1) was inactive. The outcome with Human gammaherpesvirus 4 was inactive. The Selectivity ratio entry in experiment [2] is recorded as “>=10”. This molecule also had an IC50 with HFF [3] of 10 µM.

`Nc1ccn(C[C@@H](CO)OCP(=O)(O)O)c(=O)n1.O.O` [CIDOFOVIR]: the IC100 with Human betaherpesvirus 5 [5] amounted to 2.5 µM; with Human betaherpesvirus 5 [7] it was 1 µM. For the same molecule, the IC50 with HFF [6] is greater than 100 µM; with Jurkat, 100 µM.

For the molecule `Cc1nc(N(C)Cc2ccccc2)nc(-n2ccnc2C)c1C#N`, the result (in [1]; in the experiment with Human alphaherpesvirus 1; in the experiment on Human betaherpesvirus 6; with Murid betaherpesvirus 2; in the experiment on Caviid betaherpesvirus 2; in the experiment on Murid betaherpesvirus 1) was inactive. The outcome in the experiment on Human gammaherpesvirus 4 was inactive. The Selectivity ratio result in experiment [2] is “>=10”. Besides, the IC50 in the experiment on HFF [3] was greater than 30 µM.

The values are drawn from ChEMBL document CHEMBL1149480, “Discovery of a novel series of inhibitors of human cytomegalovirus primase” (Bioorg Med Chem Lett, 2006).
